Measurements from different studies.
Lines come from different studies, so protocols differ.

Compound	target or system	assay	setting	measurement	value
CCN(O)N=Nc1ccc(S(=O)(=O)Nc2onc(C)c2C)cc1		DPPH scavenging, absorbance	120 µg/mL	inhibition	22.5%
COc1cc(-c2ccc(-c3ccc(C(=N)N)nc3)s2)cc(OC)c1OC	NCI/ADR-RES	cell growth or viability, SRB		GI50	5.2 µM
CN(O)N=Nc1ccc(S(=O)(=O)Nc2nccs2)cc1		DPPH scavenging, absorbance	120 µg/mL	inhibition	16.4%
CNC(=O)c1cc(Oc2ccc(NC(=O)Nc3ccc(Cl)c(C(F)(F)F)c3)cc2)ccn1	Salmonella	microbial growth	clinical isolate	MIC	> 100 µM
O=C1O[C@H]([C@@H](O)CO)C(O)=C1O		DPPH scavenging, absorbance	160 µM	inhibition	70.9%
O=C1O[C@H]([C@@H](O)CO)C(O)=C1O		DPPH scavenging	100 µg/mL	inhibition	81.3%
Cc1cccc(N(O)N=Nc2ccc(S(=O)(=O)Nc3cc(C)on3)cc2)c1		DPPH scavenging, absorbance	180 µg/mL	inhibition	34.7%
COc1cc(C=Cc2cc(-c3ccccc3)nc(O)n2)ccc1O		DPPH scavenging	12.5 µg/mL	inhibition	38.3%
Cn1nnc2c(C(N)=O)ncn2c1=O	MGC-803	cell growth or viability		EC50	356 µM
Oc1ccc(Br)cc1C=NCCN1CCOCC1		DPPH scavenging, absorbance	80 µM	inhibition	17.4%
CCN(O)N=Nc1ccc(S(=O)(=O)Nc2nccs2)cc1		DPPH scavenging, absorbance	60 µg/mL	inhibition	9.02%
COc1cc(C=CC(=O)CC(c2ccc([N+](=O)[O-])cc2)n2ccnc2)ccc1O (stereo not drawn)		DPPH scavenging	50 µg/mL	inhibition	61.4%
